# According to article PMC5598146 (Toxicology Reports, 2015):
# “Also recorded” adds a separate entry of the source.
# Experiments:
# [1] = Relative oral bioavailability of sodium, phosphate and hemisulfate salts in rats; type: in vivo, Sprague-Dawley rats
# Procedure, shortened: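 Male Sprague-Dawley rats, 4/group, received a single 30 mg/kg oral gavage dose in 1% methylcellulose of either parent acid or its sodium, phosphate or sulfate salt. Jugular-catheter blood was drawn at about 15 and 30 min and at 1, 2, 4, 8 and 24 h. Plasma parent was measured by LC/MS/MS with an internal standard. Relative AUClast and Cmax were corrected for molecular-weight differences.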
# [2] = test system: S. typhimurium strains TA98 and TA100; assay: Abbreviated Ames; type: cell-based; settings: plate incorporation, up to 5000 μg/plate, ±S9
# Procedure, shortened: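 Salmonella TA98 and TA100 plate-incorporation assay per OECD 471, run with and without rat liver S9. Test compound and its decarboxylated impurity were tested at concentrations up to and including 5000 µg/plate, with vehicle and positive controls. Revertant colony counts were compared with vehicle control, and bacterial toxicity was recorded.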
# [3] = test system: bred female Crl:CD(SD) rats; assay: Definitive developmental toxicity study; type: in vivo, rat
# Procedure, shortened: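 Bred female Crl:CD(SD) rats, 25/group, dosed once daily by oral gavage at 0, 250, 500 or 1000 mg/kg/day from gestation Days 6 through 20. Laparohysterectomy on gestation Day 21. Uteri, placentae and ovaries were examined; viable and dead fetuses, early and late resorptions, implantations and corpora lutea were counted; gravid uterine weight, net body weight and fetal weights were recorded.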
# Swiss albino (CD-1) mice = assay: In vivo mouse micronucleus assay; settings: 500-2000 mg/kg bw oral, male mice
# [4] = test system: S. typhimurium strains TA98, TA100, TA1535, TA1537 and E. coli strain WP2 uvrA; assay: Bacterial reverse mutation test; type: cell-based, Escherichia coli; settings: 51-5000 ug/plate, plate incorporation and pre-incubation, ±S9
# [5] = male, Sprague-Dawley, rat, plasma, po, 30 mg/kg
smiles,measurement,setting,value
"Cc1nc2cccc(OCC(C)(C)C(=O)NC(C)C)c2c(N)c1C(=O)O [S9632, 4-amino-5-(3-(isopropylamino)-2,2-dimethyl-3-oxopropoxy)-2-methylquinoline-3-carboxylic acid]",AUC(0-t),[1]; [5],59.6 ± 26.1 ng·h/mL
same,Cmax,[1]; [5],38.7 ± 24.5 ng/mL
same,%Cmax Relative to S9632,"[1]; single oral 30 mg/kg, male rats, corrected for molecular weight",100.0%
same,"Mutagenicity, result",[2],not mutagenic
same,"Corpora Lutea, Mean",[3]; 250 mg/kg/d,16.3
same,"Corpora Lutea, Total",[3]; 250 mg/kg/d,407
same,"Dead fetuses, Mean",[3]; 250 mg/kg/d,0
same,"Dead fetuses, Total",[3]; 250 mg/kg/d,0
same,"Fetal Wt., Mean",[3]; 250 mg/kg/d,5.5 g
same,"Fetuses Sex F, Mean",[3]; 250 mg/kg/d,6.8
same,"Fetuses Sex F, Total",[3]; 250 mg/kg/d,169
same,"Fetuses Sex M, Mean",[3]; 250 mg/kg/d,7.6
same,"Fetuses Sex M, Total",[3]; 250 mg/kg/d,189
same,"Implant. sites, Mean",[3]; 250 mg/kg/d,15.3
same,"Implant. sites, Total",[3]; 250 mg/kg/d,382
same,"Post-implant. loss, Mean",[3]; 250 mg/kg/d,1.0
same,"Post-implant. loss, Total",[3]; 250 mg/kg/d,24
same,"Pre-implant. loss, Mean",[3]; 250 mg/kg/d,1.0
same,"Pre-implant. loss, Total",[3]; 250 mg/kg/d,25
same,"Resorptions Early, Mean",[3]; 250 mg/kg/d,1.0
same,"Resorptions Early, Total",[3]; 250 mg/kg/d,24
same,"Resorptions Late, Mean",[3]; 250 mg/kg/d,0
same,"Resorptions Late, Total",[3]; 250 mg/kg/d,0
same,"Viable fetuses, Mean",[3]; 250 mg/kg/d,14.3
same,"Viable fetuses, Total",[3]; 250 mg/kg/d,358
same,"Malformations, fetuses (litters)",[3]; 250 mg/kg/day,1(1)
same,"Corpora Lutea, Mean",[3]; 500 mg/kg/d,16.8
same,"Corpora Lutea, Total",[3]; 500 mg/kg/d,421
same,"Dead fetuses, Mean",[3]; 500 mg/kg/d,0
same,"Dead fetuses, Total",[3]; 500 mg/kg/d,0
same,"Fetal Wt., Mean",[3]; 500 mg/kg/d,5.4 g
same,"Fetuses Sex F, Mean",[3]; 500 mg/kg/d,7.4
same,"Fetuses Sex F, Total",[3]; 500 mg/kg/d,184
same,"Fetuses Sex M, Mean",[3]; 500 mg/kg/d,7.1
same,"Fetuses Sex M, Total",[3]; 500 mg/kg/d,177
same,"Implant. sites, Mean",[3]; 500 mg/kg/d,15.3
same,"Implant. sites, Total",[3]; 500 mg/kg/d,383
same,"Post-implant. loss, Mean",[3]; 500 mg/kg/d,0.9
same,"Post-implant. loss, Total",[3]; 500 mg/kg/d,22
same,"Pre-implant. loss, Mean",[3]; 500 mg/kg/d,1.5
same,"Pre-implant. loss, Total",[3]; 500 mg/kg/d,38
same,"Resorptions Early, Mean",[3]; 500 mg/kg/d,0.5
same,"Resorptions Early, Total",[3]; 500 mg/kg/d,12
same,"Resorptions Late, Mean",[3]; 500 mg/kg/d,0.4
same,"Resorptions Late, Total",[3]; 500 mg/kg/d,10
same,"Viable fetuses, Mean",[3]; 500 mg/kg/d,14.4
same,"Viable fetuses, Total",[3]; 500 mg/kg/d,361
same,"Malformations, fetuses (litters)",[3]; 500 mg/kg/day,1(1)
same,"Corpora Lutea, Mean",[3]; 1000 mg/kg/d,16.5
same,"Corpora Lutea, Total",[3]; 1000 mg/kg/d,413
same,"Dead fetuses, Mean",[3]; 1000 mg/kg/d,0
same,"Dead fetuses, Total",[3]; 1000 mg/kg/d,0
same,"Fetal Wt., Mean",[3]; 1000 mg/kg/d,5.6 g
same,"Fetuses Sex F, Mean",[3]; 1000 mg/kg/d,7.8
same,"Fetuses Sex F, Total",[3]; 1000 mg/kg/d,194
same,"Fetuses Sex M, Mean",[3]; 1000 mg/kg/d,7.2
same,"Fetuses Sex M, Total",[3]; 1000 mg/kg/d,181
same,"Implant. sites, Mean",[3]; 1000 mg/kg/d,15.7
same,"Implant. sites, Total",[3]; 1000 mg/kg/d,393
same,"Post-implant. loss, Mean",[3]; 1000 mg/kg/d,0.7
same,"Post-implant. loss, Total",[3]; 1000 mg/kg/d,18
same,"Pre-implant. loss, Mean",[3]; 1000 mg/kg/d,0.80
same,"Pre-implant. loss, Total",[3]; 1000 mg/kg/d,20
same,"Resorptions Early, Mean",[3]; 1000 mg/kg/d,0.7
same,"Resorptions Early, Total",[3]; 1000 mg/kg/d,18
same,"Resorptions Late, Mean",[3]; 1000 mg/kg/d,0
same,"Resorptions Late, Total",[3]; 1000 mg/kg/d,0
same,"Viable fetuses, Mean",[3]; 1000 mg/kg/d,15.0
same,"Viable fetuses, Total",[3]; 1000 mg/kg/d,375
same,"Malformations, fetuses (litters)",[3]; 1000 mg/kg/day,3(3)
same,"Micronucleus formation (in vivo), result",Swiss albino (CD-1) mice,did not induce micronuclei; also recorded: Negative
same,"Reverse mutation (in vitro), result",[4],Negative
